Data from ChEMBL document CHEMBL1909630, “Azaxanthene based selective glucocorticoid receptor modulators: design, synthesis, and pharmacological evaluation of (S)-4-(5-(1-((1,3,4-thiadiazol-2-yl)amino)-2-methyl-1-oxopropan-2-yl)-5H-chromeno[2,3-b]pyridin-2-yl)-2-fluoro-N,N-dimethylbenzamide (BMS-776532) and its methylene homologue …” (J Med Chem, 2011).

Legend:
Glucocorticoid receptor [1] = target: T1, Glucocorticoid receptor (Homo sapiens, UniProt P04150); test: Displacement of GS-red from glucocorticoid receptor by fluorescence polarization assay
T1 sequence (P04150 whole entry): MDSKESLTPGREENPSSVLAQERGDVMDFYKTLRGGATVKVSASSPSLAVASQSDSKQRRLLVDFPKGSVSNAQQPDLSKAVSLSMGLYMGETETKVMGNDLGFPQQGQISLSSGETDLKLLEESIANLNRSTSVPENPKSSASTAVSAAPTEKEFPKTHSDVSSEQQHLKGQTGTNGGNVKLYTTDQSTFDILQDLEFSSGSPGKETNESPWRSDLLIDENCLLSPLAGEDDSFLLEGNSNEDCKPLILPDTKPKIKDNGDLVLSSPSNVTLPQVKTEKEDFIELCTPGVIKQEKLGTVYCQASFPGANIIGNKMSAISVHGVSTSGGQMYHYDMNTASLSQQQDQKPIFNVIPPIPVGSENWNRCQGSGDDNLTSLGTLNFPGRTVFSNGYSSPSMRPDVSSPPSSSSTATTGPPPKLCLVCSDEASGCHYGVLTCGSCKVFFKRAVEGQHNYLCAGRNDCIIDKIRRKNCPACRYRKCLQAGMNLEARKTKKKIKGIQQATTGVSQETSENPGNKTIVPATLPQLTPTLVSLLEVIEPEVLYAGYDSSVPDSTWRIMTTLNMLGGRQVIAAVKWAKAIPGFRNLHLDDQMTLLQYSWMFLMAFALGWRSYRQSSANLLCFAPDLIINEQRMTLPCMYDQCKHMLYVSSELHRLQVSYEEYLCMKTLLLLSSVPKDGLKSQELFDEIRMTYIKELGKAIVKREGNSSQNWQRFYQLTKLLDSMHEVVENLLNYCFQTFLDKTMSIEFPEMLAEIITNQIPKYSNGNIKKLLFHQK

Glucocorticoid receptor [2] = target: T1, Glucocorticoid receptor; test: Transactivation activity at GR-alpha in human NP1 Hela cells assessed as inhibition of GAL4-DBD after 20 hrs by luciferase reporter gene assay; type: cell-based
Glucocorticoid receptor [3] = target: T1, Glucocorticoid receptor; test: Transrepression activity at glucocorticoid receptor alpha in IL-1beta-stimulated human A549 cells assessed as inhibition of NFkappaB-dependent E-selectin transcription by luciferase reporter gene assay; type: cell-based
Glucocorticoid receptor [4] = target: T1, Glucocorticoid receptor; test: Transactivation activity at GR-alpha in human NP1 Hela cells assessed as induction of GAL4-DBD after 20 hrs by luciferase reporter gene assay; type: cell-based
Glucocorticoid receptor [5] = target: T1, Glucocorticoid receptor; test: Transrepression activity at glucocorticoid receptor alpha in phorbol myristate acetate-stimulated human A549 cells assessed as inhibition of AP1 response element by luciferase reporter gene assay; type: cell-based
Blood [6] = test: Antiinflammatory activity in human whole blood assessed as inhibition of TNF-alpha-induced IL-8 production after overnight incubation by ELISA; type: functional, tissue-based
Blood [7] = test: Antiinflammatory activity in human whole blood assessed as inhibition of LPS-induced TNFalpha production after overnight incubation by ELISA; type: functional, tissue-based
In short: (§1)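 Whole blood from two donors per experiment was collected into ACD-A. Compounds were added and the blood was incubated about 20 h at 37 °C under 5% CO2. Blood was then stimulated for 5 h with LPS (final 100 ng/mL, for TNFα) or IL-1β (final 10 ng/mL, for IL-8). Plasma TNFα or IL-8 was measured by ELISA. Efficacy was expressed as % of dexamethasone, and values are means of at least two experiments.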

Blood [8] = test: Antiinflammatory activity in human whole blood assessed as inhibition of IL-1beta-induced IL-8 production after overnight incubation by ELISA relative to Dexamethasone; type: functional; in short: as §1
Blood [9] = test: Antiinflammatory activity in human whole blood assessed as inhibition of TNF-alpha-induced IL-8 production after overnight incubation by ELISA relative to dexamethasone; type: functional
Blood [10] = test: Antiinflammatory activity in human whole blood assessed as inhibition of IL-1beta-induced IL-8 production after overnight incubation by ELISA; type: functional, tissue-based; in short: as §1
Glucocorticoid receptor [11] = target: T1, Glucocorticoid receptor; test: Transactivation activity at glucocorticoid receptor alpha human 13D3/Huh7 cells assessed as induction of TAT activity after 4 hrs by spectrophotometry; type: cell-based, Huh-7
Blood [12] = test: Antiinflammatory activity in human whole blood assessed as inhibition of LPS-induced TNFalpha production after overnight incubation by ELISA relative to Dexamethasone; type: functional; in short: as §1

Row | Structure (SMILES) | Ki (Glucocorticoid receptor [1]) | EC50 (Glucocorticoid receptor [2]) | EC50 (Glucocorticoid receptor [3]) | EC50 (Glucocorticoid receptor [4]) | EC50 (Glucocorticoid receptor [5]) | EC50 (Blood [6]) | EC50 (Blood [7]) | EC50 (Blood [10]) | EC50 (Glucocorticoid receptor [11]) | Imax (Blood [8]) | Imax (Blood [9]) | Imax (Blood [12])
1 | CC(C)(C(=O)Nc1nncs1)[C@H]1c2ccccc2Oc2nc(-c3ccc(C(=O)N4CCCC4)c(F)c3)ccc21 | 1.96 nM | 205 nM | 29.2 nM | 177 nM | 25 nM | 1300 nM | 886 nM | 238 nM | 389 nM | 86% | 61% | 80%
2 | CC(C)Oc1ccc(-c2ccc3c(n2)Oc2ccccc2[C@@H]3C(C)(C)C(=O)Nc2nncs2)cc1F | 3.9 nM | 162 nM | 73 nM | 496 nM | 47 nM | > 20000 nM | > 5000 nM | > 20000 nM | 876 nM | 7% | 12% | 49%
3 | CC(C)(C(=O)Nc1nncs1)[C@H]1c2ccccc2Oc2nc(-c3ccc(C(=O)N4CCOCC4)c(F)c3)ccc21 | 2.7 nM | 34.4 nM | 11.7 nM | 78.9 nM | 11.7 nM | 382 nM | 469 nM | 789 nM | 93 nM | 92% | 84% | 88%
4 | COc1ccc(-c2ccc3c(n2)Oc2ccccc2[C@H]3C(C)(C)C(=O)Nc2nncs2)cc1 | 49.5 nM | 4360 nM | 355 nM | > 10000 nM | > 10000 nM | – | – | – | > 5000 nM | – | – | –
5 | CC(C)(C(=O)Nc1nncs1)[C@H]1c2ccccc2Oc2nc(-c3ccc(C(=O)N4CCCCC4)cc3)ccc21 | 1.3 nM | 167 nM | 28.6 nM | 273 nM | 15.7 nM | – | – | – | > 5000 nM | – | – | –
6 | CC(C)(C(=O)Nc1nncs1)[C@H]1c2ccccc2Oc2nc(-c3ccc(C(=O)O)cc3)ccc21 | 15.4 nM | > 5000 nM | 1090 nM | > 10000 nM | 544 nM | – | – | – | – | – | – | –
7 | CCc1ccc(-c2ccc3c(n2)Oc2ccccc2[C@H]3C(C)(C)C(=O)Nc2nncs2)cc1 | 1 nM | 27 nM | 8.3 nM | 108 nM | 17.7 nM | – | – | – | 732 nM | – | – | –
8 | CC(C)(C(=O)Nc1nncs1)[C@H]1c2ccccc2Oc2nc(-c3ccc(C(N)=O)cc3)ccc21 | – | 202 nM | – | > 10000 nM | > 10000 nM | – | – | – | > 5000 nM | – | – | –
9 | Cc1ccc(-c2ccc3c(n2)Oc2ccccc2[C@@H]3C(C)(C)C(=O)Nc2nncs2)cc1 | 2.5 nM | 260 nM | 26.6 nM | 2210 nM | 46.8 nM | – | – | – | > 5000 nM | – | – | –
10 | CC(C)(C(=O)Nc1nncs1)[C@H]1c2ccccc2Oc2nc(-c3ccc(C(=O)N4CCC(F)(F)C4)c(F)c3)ccc21 | 2.53 nM | 99.3 nM | 20.6 nM | 192 nM | 37.9 nM | 3070 nM | 4020 nM | 2490 nM | 1990 nM | 81% | 67% | 78%
11 | CN(C)C(=O)c1cnc(-c2ccc3c(c2)Oc2ccccc2C3C(C)(C)C(=O)Nc2nncs2)nc1 (racemic) | 4.2 nM | 592 nM | – | 596 nM | 183 nM | – | – | – | – | – | – | –
12 | Cc1ccccc1-c1ccc2c(n1)Oc1ccccc1[C@@H]2C(C)(C)C(=O)Nc1nncs1 | 10.5 nM | 1560 nM | > 5000 nM | > 10000 nM | 122 nM | – | – | – | > 5000 nM | – | – | –

The next lines start with results.

Row | Ki (Glucocorticoid receptor [1]) | EC50 (Glucocorticoid receptor [2]) | EC50 (Glucocorticoid receptor [3]) | EC50 (Glucocorticoid receptor [4]) | EC50 (Glucocorticoid receptor [5]) | EC50 (Blood [6]) | EC50 (Blood [7]) | EC50 (Blood [10]) | EC50 (Glucocorticoid receptor [11]) | Structure (SMILES) | Imax (Blood [8]) | Imax (Blood [9]) | Imax (Blood [12])
13 | 3.8 nM | 242 nM | 20 nM | 926 nM | 13.6 nM | – | – | – | – | CN(C)c1ccc(-c2ccc3c(n2)Oc2ccccc2[C@@H]3C(C)(C)C(=O)Nc2nncs2)cc1 | – | – | –
14 | 6 nM | 134 nM | – | > 10000 nM | 42 nM | – | – | – | > 5000 nM | CC(=O)c1ccc(-c2ccc3c(n2)Oc2ccccc2[C@@H]3C(C)(C)C(=O)Nc2nncs2)cc1F | – | – | –
15 | 24 nM | 1560 nM | > 5000 nM | > 10000 nM | 654 nM | – | – | – | > 5000 nM | Cc1cccc(-c2ccc3c(n2)Oc2ccccc2[C@@H]3C(C)(C)C(=O)Nc2nncs2)c1 | – | – | –
16 | 4.1 nM | 162 nM | – | 382 nM | 58 nM | – | – | – | > 5000 nM | CN(C)C(=O)c1ccc(-c2ccc3c(c2)Oc2ccccc2C3C(C)(C)C(=O)Nc2nncs2)nc1 (racemic) | – | – | –
17 | 1.2 nM | 105 nM | 21.3 nM | > 10000 nM | 28.3 nM | – | – | – | > 5000 nM | COc1ccc(-c2ccc3c(n2)Oc2ccccc2[C@@H]3C(C)(C)C(=O)Nc2nncs2)cc1 | – | – | –
18 | 0.67 nM | 36.7 nM | 7.8 nM | 32.4 nM | 17.4 nM | – | 78.5 nM | – | 740 nM | CCN(C)C(=O)c1ccc(-c2ccc3c(n2)Oc2ccccc2[C@H]3C(C)(C)C(=O)Nc2nncs2)cc1 | – | – | 100%
19 | 9.17 nM | 806 nM | 216 nM | > 10000 nM | 167 nM | – | – | – | > 5000 nM | CNC(=O)c1ccc(-c2ccc3c(n2)Oc2ccccc2[C@@H]3C(C)(C)C(=O)Nc2nncs2)cc1 | – | – | –
20 | 2.9 nM | 31 nM | 10.2 nM | 75.4 nM | 6.2 nM | – | – | – | 1100 nM | CC(=O)c1ccc(-c2ccc3c(n2)Oc2ccccc2[C@@H]3C(C)(C)C(=O)Nc2nncs2)cc1 | – | – | –
21 | 412 nM | – | – | – | – | – | – | – | – | CC(C)(C(=O)Nc1nncs1)C1c2ccccc2Oc2ncccc21 (racemic) | – | – | –
22 | 4 nM | 196 nM | 22.8 nM | 206 nM | 28.6 nM | – | – | – | > 5000 nM | CCS(=O)(=O)c1ccc(-c2ccc3c(n2)Oc2ccccc2[C@@H]3C(C)(C)C(=O)Nc2nncs2)cc1 | – | – | –
23 | 3.08 nM | 130 nM | 33.8 nM | 165 nM | 50 nM | 2850 nM | 932 nM | 5250 nM | 329 nM | CC(C)(C(=O)Nc1nncs1)[C@H]1c2ccccc2Oc2nc(-c3ccc(C(=O)N4CCC(F)(F)C4)c(Cl)c3)ccc21 | 82% | 59% | 85%
24 | 8.6 nM | 610 nM | 74.9 nM | > 10000 nM | 77.9 nM | – | – | – | > 5000 nM | CN(C)C(=O)c1ccc(-c2ccc3c(c2)Oc2ccccc2C3C(C)(C)C(=O)Nc2nncs2)cc1 (racemic) | – | – | –
25 | 5.7 nM | 201 nM | 108 nM | > 10000 nM | 90.8 nM | – | – | – | – | CC(C)(C(=O)Nc1nncs1)[C@@H]1c2ccccc2Oc2nc(-c3ccc(O)cc3)ccc21 | – | – | –
26 | – | – | – | – | – | – | 6.9 nM | 5.1 nM | – | C[C@@H]1C[C@H]2[C@@H]3CCC4=CC(=O)C=C[C@]4(C)[C@@]3(F)[C@@H](O)C[C@]2(C)[C@@]1(O)C(=O)CO [DEXAMETHASONE] | – | – | –
27 | 2.6 nM | 28.6 nM | 6.3 nM | 39.2 nM | 12.4 nM | – | – | – | – | CC(C)(C(=O)Nc1nncs1)[C@H]1c2ccccc2Oc2nc(-c3ccc(C(=O)N4CCOCC4)cc3)ccc21 | – | – | –
28 | 15.7 nM | 721 nM | 64.9 nM | 702 nM | 124 nM | – | – | – | 2400 nM | CCN(C)C(=O)c1ccc(-c2ccc3c(n2)Oc2ccccc2[C@H]3C(C)(C)C(=O)Nc2nncs2)cc1Cl | – | – | –
29 | – | 1740 nM | – | > 10000 nM | > 10000 nM | – | – | – | > 5000 nM | CN(C)C(=O)c1ccc(-c2ccc3c(n2)Oc2ccccc2[C@H]3C(C)(C)C(=O)Nc2nncs2)cc1 | – | – | –
30 | – | 187 nM | – | > 10000 nM | > 1500 nM | – | – | – | > 5000 nM | CC(C)(C(=O)Nc1nncs1)[C@H]1c2ccccc2Oc2nc(-c3ccccc3)ccc21 | – | – | –
